Laboratory results taken from ChEMBL document CHEMBL4834426, “Antimalarial Benzimidazole Derivatives Incorporating Phenolic Mannich Base Side Chains Inhibit Microtubule and Hemozoin Formation: Structure-Activity Relationship and In Vivo Oral Efficacy Studies” (J Med Chem, 2021).

Columns and labels:
Plasmodium falciparum [1] = assay: Antimalarial activity against asexual blood stage drug-sensitive Plasmodium falciparum NF54 infected in erythrocytes assessed as reduction in parasitemia incubated up to 72 hrs by [3H]hypoxanthine incorporation assay; assay type: functional, organism-based
How it was run: (§1)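 [³H]-Hypoxanthine incorporation assay (modified) on asexual blood-stage P. falciparum in vitro. IC₅₀ values are means of ≥2 independent experiments.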

Plasmodium falciparum [2] = assay: Antiplasmodial activity against […] Plasmodium falciparum NF54 late gametocytes transfected with GFP-Luc […] at 5 uM incubated for 48 hrs by microscopy based luciferase reporter gene assay relative to control; assay type: functional
How it was run: (§2)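 NF54-Pfs16-GFP-Luc gametocytes, assays set up day 5 (early, stage II/III) or day 10 (late, stage IV/V). Culture at 2−3% gametocytemia, 1.5% hematocrit, 48 h drug exposure at 37 °C under 90% N₂/5% O₂/5% CO₂. Lysates mixed with luciferin; bioluminescence read with 10 s integration. Dual-point: one biological repeat in technical triplicate. Methylene blue (5 μM) reference.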

Plasmodium falciparum [3] = assay: Antiplasmodial activity against […] Plasmodium falciparum NF54 early gametocytes transfected with GFP-Luc […] at 1 uM incubated for 48 hrs by microscopy based luciferase reporter gene assay relative to control; assay type: functional; how it was run: as §2
Plasmodium falciparum [4] = assay: Antiplasmodial activity against […] Plasmodium falciparum NF54 late gametocytes transfected with GFP-Luc […] at 1 uM incubated for 48 hrs by microscopy based luciferase reporter gene assay relative to control; assay type: functional; how it was run: as §2
Plasmodium falciparum [5] = assay: Antimalarial activity against asexual blood stage multi drug-resistant Plasmodium falciparum K1 infected in erythrocytes assessed as reduction in parasitemia incubated up to 72 hrs by [3H]hypoxanthine incorporation assay; assay type: functional, organism-based; how it was run: as §1
Plasmodium falciparum [6] = assay: Antiplasmodial activity against […] Plasmodium falciparum NF54 early gametocytes transfected with GFP-Luc […] at 5 uM incubated for 48 hrs by microscopy based luciferase reporter gene assay relative to control; assay type: functional; how it was run: as §2
CHO = assay: Cytotoxicity against CHO cells assessed as inhibition of cell viability by MTT assay; assay type: cell-based; conditions: Cricetulus griseus
[7] = Resistance index, ratio of IC50 for antimalarial activity against asexual blood stage multi drug-resistant Plasmodium falciparum K1 to IC50 for antimalarial activity against asexual blood stage drug-sensitive Plasmodium falciparum NF54; assay type: functional
How it was run: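 Resistance index is IC₅₀(K1)/IC₅₀(NF54). Both IC₅₀s came from the [³H]-hypoxanthine incorporation assay, as means of ≥2 independent experiments.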

[8] = Selectivity index, ratio of IC50 for Cytotoxicity against CHO cells assessed as inhibition of cell viability by MTT assay to IC50 for antimalarial activity against asexual blood stage Plasmodium falciparum NF54 assessed as reduction in parasitemia incubated up to 72 hrs by [3H]hypoxanthine incorporation assay; assay type: toxicity, cell-based; conditions: hamster, read-out: Selectivity Index
How it was run: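 Selectivity index is IC₅₀(CHO)/IC₅₀(NF54). […] IC₅₀ came from nonlinear dose-response fitting. Parasite IC₅₀ came from the [³H]-hypoxanthine assay.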

Compound	IC50 (Plasmodium falciparum [1]) [nM]	inhibition at 5 µM (Plasmodium falciparum [2]) [%]	inhibition at 1 µM (Plasmodium falciparum [3]) [%]	inhibition at 1 µM (Plasmodium falciparum [4]) [%]	IC50 (Plasmodium falciparum [5]) [nM]	inhibition at 5 µM (Plasmodium falciparum [6]) [%]	IC50 (CHO) [nM]	Ratio IC50 [7]	selectivity ratio at 72 h [8]
CCN(CC)Cc1cc(Nc2nc3ccccc3n2Cc2ccc(F)cc2)ccc1O	680	39	33	11	1950	59	12000	2.87	17.6
Cc1cc(CNC(C)(C)C)c(O)c(Nc2nc3ccccc3[nH]2)c1	200	39	0	22	790	47	33300	3.95	166
CCN(CC)Cc1cc(C)cc(Nc2nc3ccccc3[nH]2)c1O	230	37	1		420	44	> 50000	1.83	> 217
Cc1cc(CNC(C)(C)C)c(O)c(Nc2nc3c(Cl)cc(Cl)cc3[nH]2)c1	220	0	0	0	400	0	25800	1.81	117
CC(C)(C)NCc1cc(Cl)cc(Nc2nc3cc(F)c(F)cc3[nH]2)c1O	260	0	0	0	530	16	39700	2.4	153
CCN(CC)Cc1cc(Nc2nc3ccccc3n2Cc2ccc(C(F)(F)F)cc2)ccc1O	390	45	34	31	1690	48	17500	4.33	44.9
CCN(CC)Cc1ccc(Nc2nc3ccccc3n2Cc2ccc(F)cc2)cc1O	640	36	12	31	1280	15	45800	2	71.5
Cc1cc(CN)c(O)c(Nc2nc3ccccc3n2Cc2ccc(C(F)(F)F)cc2)c1	5470	0	20	0		38	47600		10.4
Cc1cc(CNC(C)(C)C)c(O)c(Nc2nc3cc(F)c(F)cc3[nH]2)c1	260	0	0	0	830	31	16600	3.19	64
CC(C)(C)NCc1cc(C(C)(C)C)cc(Nc2nc3cc(F)c(F)cc3[nH]2)c1O	150	0	0	0	280	0	34200	1.87	228
CCN(CC)Cc1cccc(Nc2nc3ccccc3[nH]2)c1O	560	34	3		770	0	> 50000	1.38	> 89
CCN(CC)Cc1ccc(C)c(Nc2nc3ccccc3n2Cc2ccc(C#N)cc2)c1O	870	22	19	0	830	96	> 50000	0.95	> 57
CN(C)c1ccc2nc3ccc(N(C)C)cc3[s+]c2c1 [METHYLENE BLUE ANHYDROUS]			93	90					
CC(C)(C)NCc1cc(C(C)(C)C)cc(Nc2nc3ccccc3[nH]2)c1O	80	0	30	0	250	56	30500	3.12	> 380
CCN(CC)Cc1cc(C)cc(Nc2nc3ccccc3n2Cc2ccc(C#N)cc2)c1O	650	52	39	15	460	98	14200	0.71	21.8
CCN(CC)Cc1cccc(Nc2nc3ccccc3n2Cc2ccc(C#N)cc2)c1O	1000	43	47		660	69	> 50000	0.66	> 50
CCN(CC)Cc1ccc(Nc2nc3ccccc3n2Cc2ccc(C#N)cc2)cc1O	370	21	38		760	44	39000	2.05	106
CCN(CC)Cc1ccc(Nc2nc3ccccc3[nH]2)cc1O	1880				> 10000		> 50000	> 5.32	> 26
CC(C)(C)NCc1cc(Cl)cc(Nc2nc3ccccc3[nH]2)c1O	270	0	0	0	630	0	> 50000	2.33	> 185
CCN(CC)Cc1cc(Nc2nc3ccccc3[nH]2)ccc1O	800	28	30	0	7270	9	> 50000	9.09	> 62
CCN(CC)Cc1ccc(C)c(Nc2nc3ccccc3[nH]2)c1O	860	31	3	34	1620	32	> 50000	1.88	> 58
CCN(CC)Cc1cc(Nc2nc3ccccc3n2Cc2ccc(C#N)cc2)ccc1O	470	35	20		1970	23	> 50000	4.19	> 106
CCN(CC)Cc1ccc(C)c(Nc2nc3ccccc3n2Cc2ccc(F)cc2)c1O	2270	39	14	0	1320	24	> 50000	0.58	> 22
CCN(CC)Cc1ccc(Nc2nc3ccccc3n2Cc2ccc(C(F)(F)F)cc2)cc1O	470	24	36	2	870	41	41500	1.85	88.3
